Source: ChEMBL document CHEMBL1926528, “Formulating a new basis for the treatment against botulinum neurotoxin intoxication: 3,4-Diaminopyridine prodrug design and characterization” (Bioorg Med Chem, 2011)

How the values were obtained:
Acetylcholinesterase [1] = target: T1, Acetylcholinesterase (Electrophorus electricus, UniProt O42275); assay: Inhibition of Electrophorus electricus Type V-S acetylcholinesterase using […] as substrate by spectrophotometric Ellman's assay
Procedure, shortened: (§1)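 Ellman method at 37°C in 100 mM sodium phosphate pH 8.0 with 360 µM DTNB. Substrate was 100 µM acetylthiocholine iodide for eel AChE or butyrylthiocholine iodide for equine BChE, each reconstituted in 1% gelatin buffer. Prodrug ranged 500 µM to 2 µM. Reaction started with 0.5 U enzyme; linear rates read at 412 nm. IC50 and Ki came from non-linear regression, with Ki from varied inhibitor and substrate concentrations.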

Butyrylcholinesterase [2] = target: T2, Butyrylcholinesterase (Equus caballus, UniProt Q9N1N9); assay: Inhibition of equine serum BChE using butyrylthiocholine iodide as a substrate by spectrophotometric Ellman's assay; procedure, shortened: as §1
T2 sequence (Q9N1N9 whole entry): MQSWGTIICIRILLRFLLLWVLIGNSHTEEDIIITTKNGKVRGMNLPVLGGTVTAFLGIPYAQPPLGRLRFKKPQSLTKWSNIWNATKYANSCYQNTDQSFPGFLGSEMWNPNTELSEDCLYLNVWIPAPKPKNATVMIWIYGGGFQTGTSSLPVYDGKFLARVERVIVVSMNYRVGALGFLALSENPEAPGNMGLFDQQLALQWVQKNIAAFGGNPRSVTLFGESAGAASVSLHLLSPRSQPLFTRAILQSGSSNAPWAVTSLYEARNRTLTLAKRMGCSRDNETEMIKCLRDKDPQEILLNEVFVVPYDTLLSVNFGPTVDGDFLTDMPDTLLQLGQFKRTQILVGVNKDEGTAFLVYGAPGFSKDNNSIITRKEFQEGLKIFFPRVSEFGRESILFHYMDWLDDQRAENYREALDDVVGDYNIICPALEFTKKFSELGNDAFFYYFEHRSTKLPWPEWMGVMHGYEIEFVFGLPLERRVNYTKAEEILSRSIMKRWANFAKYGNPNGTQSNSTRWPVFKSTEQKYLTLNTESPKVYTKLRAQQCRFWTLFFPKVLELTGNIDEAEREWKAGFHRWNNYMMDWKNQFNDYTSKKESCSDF

Acetylcholinesterase [3] = target: T1, Acetylcholinesterase; assay: Prodrug activation assessed as Electrophorus electricus Type V-S acetylcholinesterase mediated 3,4-diaminopyridine release measured 3 hrs post enzymatic hydrolysis by reverse phase HPLC
Procedure, shortened: (§2)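 Prodrug at 500 µM was incubated with 1.0 U eel AChE or equine BChE in 100 mM sodium phosphate pH 8.0 for 3 h at 37°C. Reaction was quenched with glacial acetic acid. Released 3,4-DAP was measured by C18 reverse-phase HPLC (TFA water/acetonitrile gradient, 254 and 320 nm) and quantified from peak area against authentic standards.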

Butyrylcholinesterase [4] = target: T2, Butyrylcholinesterase; assay: Prodrug activation assessed as equine serum BChE-mediated 3,4-diaminopyridine release measured 3 hrs post enzymatic hydrolysis by reverse phase HPLC; settings: horse; procedure, shortened: as §2
Serum = assay: Half life mouse serum by reverse phase HPLC; type: ADME, cell-free
Procedure, shortened: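 15 µl of 10 mM prodrug stock went into 85 µL mouse serum from clotted blood, pre-warmed to 37°C. Samples were taken at 0–120 min and extracted with cold acetonitrile; proteins were removed by centrifugation. Breakdown product 3,4-DAP was followed by reverse-phase HPLC. Half-life was calculated from 1-hour endpoint samples.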

[5] = Half life in iv dosed mouse; type: ADME, organism-based; settings: in vivo

T1 sequence (O42275 whole entry): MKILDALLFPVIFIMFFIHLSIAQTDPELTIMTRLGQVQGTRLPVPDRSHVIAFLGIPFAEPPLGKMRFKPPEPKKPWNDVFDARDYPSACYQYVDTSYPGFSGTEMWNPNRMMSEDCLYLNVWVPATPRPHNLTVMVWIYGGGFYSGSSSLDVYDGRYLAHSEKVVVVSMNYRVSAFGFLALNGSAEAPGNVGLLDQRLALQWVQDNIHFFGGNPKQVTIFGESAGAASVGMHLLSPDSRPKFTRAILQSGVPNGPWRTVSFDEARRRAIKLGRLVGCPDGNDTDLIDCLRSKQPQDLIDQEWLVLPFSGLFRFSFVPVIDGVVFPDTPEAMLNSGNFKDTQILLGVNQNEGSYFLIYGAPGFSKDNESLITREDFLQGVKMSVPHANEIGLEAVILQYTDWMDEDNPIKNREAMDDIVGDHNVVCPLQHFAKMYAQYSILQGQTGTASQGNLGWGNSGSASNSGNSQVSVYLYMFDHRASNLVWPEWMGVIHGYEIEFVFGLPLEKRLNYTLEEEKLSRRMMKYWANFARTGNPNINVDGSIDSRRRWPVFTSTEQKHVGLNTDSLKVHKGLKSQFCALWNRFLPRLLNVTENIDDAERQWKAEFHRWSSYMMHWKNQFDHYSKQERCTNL

SMILES	IC50 (Acetylcholinesterase [1]) [µM]	Ki (Acetylcholinesterase [1]) [µM]	IC50 (Butyrylcholinesterase [2]) [µM]	Ki (Butyrylcholinesterase [2]) [µM]	Drug metabolism (Acetylcholinesterase [3]) [µM]	Drug metabolism (Butyrylcholinesterase [4]) [µM]	t1/2 (Serum) [min]	half-life [5] [min]
CC(=O)Oc1ccc(COC(=O)Nc2ccncc2N)cc1	49.4	10.9	10.6	1.6	0	0		
CCC(=O)Oc1ccc(COC(=O)Nc2ccncc2N)cc1	5.2	5.7	129	25	145	82	1.2	
CCCC(=O)Oc1ccc(COC(=O)Nc2ccncc2N)cc1	48.8	12.1	111	14.4	10	71		
CC(C)C(=O)Oc1ccc(COC(=O)Nc2ccncc2N)cc1	8.5	3.9	122	42	105	82	1.9	
CC(C)CC(=O)Oc1ccc(COC(=O)Nc2ccncc2N)cc1	11.9	55.4	87.7	38.4	12	83		
Nc1cnccc1NC(=O)OCc1ccc(OC(=O)C2CCCC2)cc1	11.6	6.8	77.5	37.2	34	79		
Nc1cnccc1NC(=O)OCc1ccc(OC(=O)c2ccccc2)cc1	167		392		1	0		
COc1cccc(C(=O)Oc2ccc(COC(=O)Nc3ccncc3N)cc2)c1	163		61.7		2	0		
Nc1cnccc1NC(=O)OCc1ccc(OC(=O)Cc2ccccc2)cc1	136		32.2	30.7	0	0		
CC(C)C(=O)OCc1ccccc1COC(=O)Nc1ccncc1N	496		> 500		29	5		
CC(C)C(=O)OCCOC(=O)Nc1ccncc1N	25.9	> 500	61.9	> 500	0	4		
COC(=O)Nc1cnccc1N	> 500		> 500		0	0		
COC(=O)Nc1ccncc1NC(=O)OC	36.3	> 500	417	> 500	0	0		
COC(=O)Nc1ccncc1N	45.6		491		0	0		
CC(=O)Nc1ccncc1N	61.3	32.5	> 500	173	0	0		
CC(=O)Nc1ccncc1NC(C)=O	34.2		404		0	0		
Nc1cnccc1NC(=O)c1ccccc1	> 500		> 500		0	0		
Nc1cnccc1NC(=O)C1CCCC1	> 500		> 500		4	8		
CC(C)OC(=O)CCC(=O)Nc1ccncc1N	88.3	3.2	97.4	62	3.4	5.8	165	
Nc1cncc(N)c1N								18.6
C#CC[n+]1ccc(N)c(N)c1								72
